High-throughput results: PubChem BioAssay, Johns Hopkins Ion Channel Center
RGS4 act – RGS4 potentiators or activators, primary screen, cell-based, HEK293 M3R inducible RGS4, calcium flux; carbachol calcium flux Fluo4; active compounds read low; B-score at 10 µM; hit rate 0.92% among 310,000; AID 463111, 2010;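 active = B-score of the integrated calcium signal more than 4 SD below the library mean, with starting fluorescence not abnormally high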;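 note: negative B-score means reduced calcium response which marks RGS4 activation or potentiation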
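Material: M3R-expressing HEK293 line, RGS4 induced by doxycycline | Schedule: Overnight RGS4 induction, 30 min dye load 37 °C, 20 min compound RT | Measured by: Fluo4 fluorescence kinetic imaging of calcium | Read-out: Integrated calcium ratio converted to B score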
MrgX1 antag – antagonists of human MrgX1 receptor, primary screen, HEK293 cells, Fluo-4 calcium flux; Mas-related G-protein coupled receptor member X1 (Homo sapiens), Q96LB2; BAM8-22 antagonism; active compounds read low; B-score at 10 µM; hit rate 1.3% among 310,000;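 active = calcium-response B-score plate-corrected more than 3 library SD below zero, starting fluorescence within 5 deviations, no agonist response on first addition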;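 note: peak minus trough fluorescence over baseline after final BAM8-22 challenge near maximal dose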
Target sequence (Q96LB2 whole entry, looked up): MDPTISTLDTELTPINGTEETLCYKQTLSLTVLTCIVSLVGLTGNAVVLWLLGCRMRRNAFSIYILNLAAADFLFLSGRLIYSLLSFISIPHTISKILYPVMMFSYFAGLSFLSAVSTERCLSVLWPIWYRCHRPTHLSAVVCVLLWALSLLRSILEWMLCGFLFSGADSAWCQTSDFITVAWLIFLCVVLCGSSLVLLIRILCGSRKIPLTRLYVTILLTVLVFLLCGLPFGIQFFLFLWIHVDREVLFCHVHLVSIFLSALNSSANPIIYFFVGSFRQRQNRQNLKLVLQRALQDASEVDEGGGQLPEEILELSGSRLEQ
MrgX1 agonist – agonists of human MrgX1 receptor, primary screen, HEK293 cells, Fluo-4 calcium flux | Mas-related G-protein coupled receptor member X1 (Homo sapiens), Q96LB2 | Fluo-4 calcium fluorescence, agonist mode; active compounds read high | hit rate 0.44% among 310,000 | B-score at 10 µM;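 active = calcium response B-score plate-corrected fluorescence ratio at least 3 library SD, with starting fluorescence B-score inside 5 SD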
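Test system: HEK293 cells stably expressing human MrgX1 receptor; Input: fifteen thousand cells per well; Dosing: compound delivered in addition one of three; Schedule: overnight seeding, then 1 h dark dye loading; Technique: Fluo-4 NW calcium fluorescence; Measure: B-scored fluorescence response ratio; Controls: positive and negative controls per plate.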
MrgX1 PAM – positive allosteric modulators of MrgX1, primary screen, HEK293 cells, Fluo-4 calcium flux; Mas-related G-protein coupled receptor member X1 (Homo sapiens), Q96LB2; FDSS; active compounds read high; B-score at 10 µM; hit rate 0.63% among 310,000; AID 588675, 2011;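 active = plate-corrected calcium response at least 3 library SD above typical, normal starting fluorescence, not activating the receptor alone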;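 note: compound read alongside a low EC10 to EC30 dose of BAM8-22 agonist; peak minus trough fluorescence over baseline measured at the second addition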
RGS4 inh – RGS4 inhibitors, primary screen, cell-based, HEK293 M3R inducible RGS4, calcium flux. Fluo-4 calcium flux; active compounds read high; triggered by carbachol at its EC20. B-score at 10 µM. hit rate 0.45% among 310,000;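 active = B-score, a plate-corrected calcium signal, over three deviations above library mean, with baseline fluorescence within five deviations of library mean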;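 note: RGS4 expression induced by doxycycline in cells with stable M3 receptor; B-score is computed from the integrated fluorescence ratio over baseline after carbachol; higher B-score means a larger calcium signal and so more RGS4 inhibition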
Target sequence (P49798 whole entry, looked up): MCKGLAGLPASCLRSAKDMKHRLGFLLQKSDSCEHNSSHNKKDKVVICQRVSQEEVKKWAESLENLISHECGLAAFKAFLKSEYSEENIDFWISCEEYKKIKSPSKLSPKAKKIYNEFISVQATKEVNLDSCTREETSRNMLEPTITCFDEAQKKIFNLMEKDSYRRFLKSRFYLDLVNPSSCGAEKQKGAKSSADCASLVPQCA
RGS4 activ val – reduced carbachol calcium response, RGS4-induced M3R cells, confirmation, RGS4 activator project, cell-based, HEK293 M3R/RGS4 inducible, calcium flux, duplicate; inhibition, % at 10 µM; carbachol calcium flux Fluo4; shares compounds with RGS4 act; hit rate 89% among 1,100;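 active = inhibition above 3 SD of the buffer control wells, cut at about 41% in these data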;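 note: signal is the integrated peak-minus-minimum Fluo4 fluorescence over baseline ratio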
M3R Ca counter – counter-screen for RGS4 activators: effect in non-induced cells; inhibition, % at 10 µM; hit rate 82% among 1,100; HEK293 M3R non-induced RGS4, Fluo4 calcium flux; after carbachol challenge at its EC90; shares compounds with RGS4 act;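 active = inhibition exceeding 3 SD of buffer-only control wells, cut at about 26% in these data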;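 note: percent drop in integrated peak-minus-baseline over baseline Fluo4 ratio after carbachol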
Of the large screens only hits and unclear results are named; the others gave an inactive call (follow-up assays come after a bar, where shown). Hits are enriched below; roughly 3.5% of the tested compounds scored in any of these assays.

O=C(NCc1ccccc1Cl)C(=O)c1cn(CC(=O)N2CCOCC2)c2ccccc12	none
CCn1nc(NS(=O)(=O)c2ccc(NC(C)=O)cc2)c2cc3cccc(C)c3nc21	none
COc1ccc(-c2nc3cnccn3c2NCc2ccccc2)cc1SC1CCCCC1	RGS4 act -11 | RGS4 activ val 92 | M3R Ca counter 86
COCCNC(=S)Nc1ccc2nc(N3CCOCC3)cc(C)c2c1	RGS4 act -11 | RGS4 activ val inactive | M3R Ca counter inactive
OCCC1CN(C/C(Cl)=C/c2ccccc2)CCN1C1CCCC1 (stereo not drawn)	RGS4 act -10 | RGS4 activ val 70 | M3R Ca counter 84
CN(C)CC#CCOC(c1ccccc1)c1ccccc1	RGS4 act -8.9 | RGS4 activ val 92 | M3R Ca counter 72
O=C(C1CC(=O)N(c2ccc3c(c2)OCCO3)C1)N1CCN(c2cccc(C(F)(F)F)c2)CC1 (stereo not drawn)	none
CN(CC#CC(O)(c1ccccc1)c1ccccc1)C(C)(C)C	RGS4 act -10 | RGS4 activ val 94 | M3R Ca counter 91
O=C(CSc1nnc(CNC(=O)c2ccc(F)cc2)o1)Nc1ccc2c(c1)OCCO2	none
COc1cc(OC)c(OC)cc1/C=N/NC(=O)CSc1ccccc1F	none
CCCOc1ccc(N2C(=O)CC(N(CCOC34CC5CC(CC(C5)C3)C4)C(C)=O)C2=O)cc1 (stereo not drawn)	none
O=C(c1ccc(-c2ccccc2)cc1)C1CCCN(Cc2ccncc2)C1 (stereo not drawn)	none
Cc1ccc(C)c(N2CCN(C(=O)c3ccc(CS(=O)(=O)c4ccccc4C)o3)CC2)c1	RGS4 act -8.8 | RGS4 activ val 88 | M3R Ca counter 66
Cc1ccc(S(=O)(=O)N2[C@@H](c3cccc(Cl)c3)C(C(=O)O)=CC[C@H]2c2ccc(Cl)cc2)cc1	none (no result: RGS4 act, RGS4 inh)
Cc1cc(N2CCCCC2)n2ncc(-c3ccccc3)c2n1	RGS4 act -8.1 | RGS4 activ val 94 | M3R Ca counter 87
Cc1ccccc1OC(C)C(=O)NCc1cccnc1 (stereo not drawn)	none
COc1ccc(NC(=O)CCC2CCCCC2)cc1S(=O)(=O)N1CCCCC1	none
COc1ccc(NC(=O)Nc2nnc(Cc3ccc(F)cc3)s2)cc1	none
Cc1nn(Cc2ccc(C(=O)Nc3ccc(C(=O)OC(C)C)cc3)o2)c(C)c1Cl	RGS4 act -9.6 | RGS4 activ val 92 | M3R Ca counter 79
CC1CCN(c2ccc3c(c2)S(=O)(=O)c2ccccc2C3=O)CC1	RGS4 act -8.2 | RGS4 activ val 68 | M3R Ca counter 65
COc1ccc(C2C(C#N)=C(N)OC(C(C)(C)C)=C2C#N)cc1OC (stereo not drawn)	none
Cc1ccc(Cl)cc1NC(=S)N(CCN(C)C)C(C)c1ccccn1 (stereo not drawn)	none
CN(Cc1ccc(F)cc1)C(=O)c1cccc(S(=O)(=O)N2CCN(c3ccc(F)cc3)CC2)c1	RGS4 act -7.6 | RGS4 activ val 40 | M3R Ca counter 84
Oc1ccc(Nc2nc(N3CCCC3)c3ccccc3n2)cc1	RGS4 act -8.2 | RGS4 activ val 91 | M3R Ca counter 65
CN(CC(=O)Nc1cccc(F)c1)CC(=O)Nc1cccc(S(=O)(=O)N2CCCCCC2)c1	RGS4 act -7.7 | RGS4 activ val 62 | M3R Ca counter 33
CCn1c(C)nc2cc(C(=O)NNC(=O)Nc3ccc(Cl)cc3)ccc21	none
CC1(C)CC(=O)C(C2=NC3(CCCCC3)Cc3ccccc32)=C(O)C1	none
C#CCN(C#N)c1nc(NCC)nc(NC(C)C)n1	none
CN1CCN(C2=Cc3cc(Cl)ccc3Sc3cc(F)ccc32)CC1	RGS4 act -8 | RGS4 activ val 92 | M3R Ca counter 91
O=C1/C(=C/c2ccc(O)cc2)COc2ccccc21	none
CCN(CC)CCC#CC(O)(c1ccccc1)c1ccccc1	RGS4 act -8.1 | RGS4 activ val 93 | M3R Ca counter 89
CN(CCN(C)C(C)(C)C)C(=O)C(c1ccccc1)c1ccccc1	RGS4 act -12 | RGS4 activ val 94 | M3R Ca counter 75
Cc1ccc(CN2CC(C(=O)Nc3ncccc3C)CC2=O)cc1 (stereo not drawn)	none
Cc1cccc([C@@H]2[C@@H]3C(=O)N(Cc4ccccc4)C(=O)[C@@H]3[C@]3(CC(C)C)C(=O)N(c4cccc(F)c4)C(=O)N23)c1	none
N#CCC(=O)N/N=C/c1c(-c2ccccc2)n(-c2ccccc2)c2ccccc12	RGS4 act -12 | RGS4 activ val 86 | M3R Ca counter 50
CN1CCN(C2Cc3ccccc3Sc3ccc(Cl)cc32)CC1 (stereo not drawn)	none (no result: RGS4 act, RGS4 inh)
CCc1ccc([C@@H]2C[C@H]3CN(Cc4ccccc4OC)C(=O)[C@]34CCCN24)cc1	RGS4 act -9.5 | RGS4 activ val 79 | M3R Ca counter 30
NS(=O)(=O)c1ccc(OC(=O)CNC(=O)OCc2ccccc2)cc1	none
CC(=O)c1cn(CC(=O)Nc2ccccc2Cl)c2ccccc12	none
CCc1ccc(NC(=O)CCCN2C(=O)C3CC=CCC3C2=O)cc1 (stereo not drawn)	none
CCOC(=O)C1=C(C)NC(C)=C(C(=O)OCC)C1C(=O)OCC(=O)NC1(C#N)CCCCC1	RGS4 act -11 | RGS4 activ val 46 | M3R Ca counter inactive
Cc1c(C(=O)OCCN2CCCCC2)oc2ccccc12	RGS4 act -11 | RGS4 activ val 94 | M3R Ca counter 91
Cc1cc2sc3ccccc3c(=O)c2c(C)c1O	none
CNS(=O)(=O)c1cccc(C(=O)OCc2cc(Cl)cc3c2OCOC3)c1	RGS4 act -8.6 | RGS4 activ val inactive | M3R Ca counter inactive
COC(=O)c1ccc(OCCN2CCCCCC2)cc1	RGS4 act -7.8 | RGS4 activ val 66 | M3R Ca counter 84
Cc1nc(N2CCN(c3ccccn3)CC2)c2c(C)c(C(=O)Nc3ccc(F)cc3F)sc2n1	RGS4 act -9 | RGS4 activ val 80 | M3R Ca counter 27
Cc1ccc(S(=O)(=O)n2c(N)nc3ccccc32)cc1	RGS4 act -7.8 | RGS4 activ val 92 | M3R Ca counter 96
COC(=O)C1=C(C)NC(=O)/C1=C\N(C)C	none
